Experimental data taken from ChEMBL document CHEMBL1124260, “Synthesis and antitumor activity of quaternary ellipticine glycosides, a series of novel and highly active antitumor agents” (1988).
Values joined by “and” are separate entries in the source; they are usually repeats but may differ in a detail not shown here. Equal entries are not always repeated.

Tests used:
Mus musculus [1] = experiment: Number of survivors out of 6 ip implanted EAC leukemia mouse tested after 80 days at 10 mg/kg; type: functional; details: route intraperitoneal
Method in brief: (§1)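 Drug dissolved and diluted in saline just before use, given ip for 5 consecutive days starting 24 h after implant. Six mice per dose. Survivors counted at 80 days; ILS % taken from mean survival time of treated vs control mice.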

Mus musculus [2] = experiment: Effect on ip implanted sarcoma 180 by ip administration for 5 days at 20 mg/kg was measured as increase in mean life span; type: functional; details: Sarcoma-180, ip, 120 h, route intraperitoneal
Method in brief: (§2)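 Saline-dissolved drug was dosed ip daily for 5 consecutive days starting 24 h later. Readout was ILS % (mean survival time of treated vs control) over an 80-day observation.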

Mus musculus [3] = experiment: Effect on ip implanted sarcoma 180 by ip administration for 5 days at 40 mg/kg was measured as increase in mean life span; type: functional; details: Sarcoma-180, ip, 120 h, route intraperitoneal; method in brief: as §2
Mus musculus [4] = experiment: Effect on ip implanted sarcoma 180 by ip administration for 5 days at 80 mg/kg was measured as increase in mean life span; type: functional; details: Sarcoma-180, ip, 120 h, route intraperitoneal; method in brief: as §2
Mus musculus [5] = experiment: Antitumor activity against ip implanted L1210 leukemia in mouse after ip administration of 1.25 mg/kg for 5 days expressed as increase in mean life span; type: functional; details: 120 h, route intraperitoneal
Method in brief: (§3)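 Drug was dissolved in 0.9% NaCl, diluted just before use and given ip once daily for 5 consecutive days, starting 24 h after transplant. ILS % = mean survival time of treated vs control mice, observed for 80 days.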

Mus musculus [6] = experiment: Number of survivors out of 6 ip implanted P388 leukemia mouse tested after 80 days at 10 mg/kg; type: functional; details: route intraperitoneal
Method in brief: (§4)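 P388 leukemia, 10^6 ascitic cells implanted ip in female BDF1 mice. Drug in saline given ip for 5 consecutive days from 24 h after transplant. Groups of six per dose level. Survivors/total recorded at the 80-day end of observation; ILS % from treated/control mean survival time.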

Mus musculus [7] = experiment: Number of survivors out of 6 ip implanted P388 leukemia mouse tested after 80 days at 20 mg/kg; type: functional; details: route intraperitoneal; method in brief: as §4
Mus musculus [8] = experiment: Number of survivors out of 6 ip implanted P388 leukemia mouse tested after 80 days at 40 mg/kg; type: functional; details: route intraperitoneal; method in brief: as §4
Mus musculus [9] = experiment: Number of survivors out of 6 ip implanted sarcoma 180 leukemia mouse tested after 80 days at 40 mg/kg; type: functional; details: route intraperitoneal; method in brief: as §1
Mus musculus [10] = experiment: Number of survivors out of 6 ip-ip implanted EAC leukemia mouse tested after 80 days at 80 mg/kg; type: functional; method in brief: as §1
Mus musculus [11] = experiment: Number of survivors out of 6 ip-ip implanted L1210 leukemia mouse tested after 80 days at 20 mg/kg; type: functional
Method in brief: (§5)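 Female BDF1 mice implanted ip with ascitic fluid holding 10^5 L1210 cells. Saline-dissolved drug given ip daily on days 1-5, starting 24 h after implant. Six mice per dose group, followed 80 days. Survivors/total counted at day 80; ILS % from mean survival time vs controls.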

Mus musculus [12] = experiment: Number of survivors out of 6 ip-ip implanted L1210 leukemia mouse tested after 80 days at 40 mg/kg; type: functional; method in brief: as §5
Mus musculus [13] = experiment: Number of survivors out of 6 ip-iv implanted L1210 leukemia mouse tested after 80 days at 30 mg/kg; type: functional
Method in brief: (§6)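 Female BDF1 mice bearing ip-implanted leukemia: 10^5 cells for L1210, 10^6 cells for P388. Drug dissolved in saline, given iv for 5 consecutive days beginning 24 h post-implant. Six mice per dose. Survivors scored at 80 days; ILS % from mean survival time relative to controls.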

Mus musculus [14] = experiment: Number of survivors out of 6 ip-iv implanted P388 leukemia mouse tested after 80 days at 20 mg/kg; type: functional; method in brief: as §6
Mus musculus [15] = experiment: Effect on ip implanted EAC by ip administration at 20 mg/kg was for 5 days measured as increase in mean life span; type: functional; details: 120 h, route intraperitoneal
Method in brief: (§7)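 Drug in 0.9% NaCl was given ip for 5 consecutive days from 24 h after inoculation. ILS % came from treated vs control mean survival time, followed for 80 days.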

Mus musculus [16] = experiment: Effect on ip implanted EAC by ip administration for 5 days at 10 mg/kg was measured as increase in mean life span; type: functional; details: 120 h, route intraperitoneal; method in brief: as §7
Mus musculus [17] = experiment: Antitumor activity against ip implanted L1210 leukemia in mouse after ip administration of 10 mg/kg for 5 days expressed as increase in mean life span; type: functional; details: Mus musculus, L1210, ip, 120 h, route intraperitoneal; method in brief: as §3
Mus musculus [18] = experiment: Antitumor activity against ip implanted L1210 leukemia in mouse after ip administration of 20 mg/kg for 5 days expressed as increase in mean life span; type: functional; details: 120 h, route intraperitoneal; method in brief: as §3
Mus musculus [19] = experiment: Antitumor activity against ip implanted L1210 leukemia in mouse after ip administration of 30 mg/kg for 5 days expressed as increase in mean life span; type: functional; details: Mus musculus, L1210, ip, 120 h, route intraperitoneal; method in brief: as §3
Mus musculus [20] = experiment: Antitumor activity against ip implanted L1210 leukemia in mouse after ip administration of 40 mg/kg for 5 days expressed as increase in mean life span; type: functional; details: 120 h, route intraperitoneal; method in brief: as §3
Mus musculus [21] = experiment: Antitumor activity against ip implanted L1210 leukemia in mouse after ip administration of 5 mg/kg for 5 days expressed as increase in mean life span; type: functional; details: Mus musculus, L1210, ip, 120 h, route intraperitoneal; method in brief: as §3
Mus musculus [22] = experiment: Antitumor activity against iv implanted L1210 leukemia in mouse after ip administration of 10 mg/kg for 5 days expressed as increase in mean life span; type: functional
Mus musculus [23] = experiment: Antitumor activity against iv implanted L1210 leukemia in mouse after ip administration of 20 mg/kg for 5 days expressed as increase in mean life span; type: functional
Mus musculus [24] = experiment: Number of survivors out of 6 ip implanted L1210 leukemia mouse, tested after 80 days at 30 mg/kg; type: functional; details: route intraperitoneal; method in brief: as §5
Mus musculus [25] = experiment: Effect on ip implanted EAC by ip administration for 5 days at 40 mg/kg was measured as increase in mean life span; type: functional; details: 120 h, route intraperitoneal; method in brief: as §7
Mus musculus [26] = experiment: Effect on ip implanted EAC by ip administration for 5 days at 5 mg/kg was measured as increase in mean life span; type: functional; details: 120 h, route intraperitoneal; method in brief: as §7
Mus musculus [27] = experiment: Effect on ip implanted EAC by ip administration for 5 days at 80 mg/kg was measured as increase in mean life span; type: functional; details: 120 h, route intraperitoneal; method in brief: as §7
Mus musculus [28] = experiment: Effect on ip implanted sarcoma 180 by ip administration for 5 days at 10 mg/kg was measured as increase in mean life span; type: functional; details: Sarcoma-180, ip, 120 h, route intraperitoneal; method in brief: as §2
Mus musculus [29] = experiment: Inhibition of sc implanted syngeneic colon 38 carcinoma by ip administration at 20 mg/kg was on 1, 3, 5, 7, 9 days measured as inhibition ratio; type: functional; details: route subcutaneous
Method in brief: (§8)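 Tumor homogenate (70 mg) implanted into the axillary region of female BDF1 mice. Drug dissolved in 0.9% NaCl and diluted with saline just before use, then given ip on days 1, 3, 5, 7 and 9. Tumor length and width were measured by caliper on day 20 after inoculation and converted to estimated weight. Result reported as treated vs control tumor weight, T/C %.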

Mus musculus [30] = experiment: Inhibition of sc implanted syngeneic colon 38 carcinoma by ip administration at 30 mg/kg was on 1, 3, 5, 7, 9 days measured as inhibition ratio; type: functional; details: route subcutaneous; method in brief: as §8
Mus musculus [31] = experiment: Inhibition of sc implanted syngeneic colon 38 carcinoma by ip administration at 40 mg/kg was on 1, 3, 5, 7, 9 days measured as inhibition ratio; type: functional; details: route subcutaneous; method in brief: as §8
Mus musculus [32] = experiment: Inhibition of sc implanted syngeneic colon 38 carcinoma by ip administration at 50 mg/kg was on 1, 3, 5, 7, 9 days measured as inhibition ratio; type: functional; details: route subcutaneous; method in brief: as §8
Mus musculus [33] = experiment: Number of survivors out of 6 ip-ip implanted EAC leukemia mouse tested after 80 days at 40 mg/kg; type: functional; method in brief: as §1
Mus musculus [34] = experiment: Number of survivors out of 6 ip implanted sarcoma 180 leukemia mouse tested after 80 days at 80 mg/kg; type: functional; details: route intraperitoneal; method in brief: as §1
Mus musculus [35] = experiment: Number of survivors out of 6 ip-ip implanted EAC leukemia mouse tested after 80 days at 20 mg/kg; type: functional; method in brief: as §1
Mus musculus [36] = experiment: Effect on ip implanted syngeneic B16 melanoma by ip administration of 20 mg/kg for 9 days measured as increase in mean life span; details: 216 h
Mus musculus [37] = experiment: Effect on ip implanted syngeneic B16 melanoma by ip administration for 9 days at 5 mg/kg was measured as increase in mean life span; details: 216 h
Mus musculus [38] = experiment: Effect on ip implanted syngeneic B16 melanoma by ip administration for 9 days at 10 mg/kg was measured as increase in mean life span; details: 216 h
Mus musculus [39] = experiment: Effect on ip implanted syngeneic B16 melanoma by ip administration for 9 days at 2.5 mg/kg was measured as increase in mean life span; details: 216 h
Mus musculus [40] = experiment: Antitumor activity against ip implanted P388 leukemia in mouse after iv administration of 10 mg/kg for 5 days expressed as increase in mean life span; details: 120 h
Mus musculus [41] = experiment: Antitumor activity against ip implanted P388 leukemia in mouse after iv administration of 20 mg/kg for 5 days expressed as increase in mean life span; details: 120 h
Mus musculus [42] = experiment: Antitumor activity against ip implanted L1210 leukemia in mouse after iv administration of 30 mg/kg for 5 days expressed as increase in mean life span; details: 120 h

SMILES: Cc1c2cc[n+]([C@@H]3OC[C@H](O)[C@H](O)[C@H]3O)cc2c(C)c2c1[nH]c1ccc(O)cc12.[Br-]
- Cures@ 10mg/kg (Mus musculus [1]): 1
- ILS at 20 mg/kg (Mus musculus [2]): 282%
- ILS at 40 mg/kg (Mus musculus [3]): > 339%
- ILS at 80 mg/kg (Mus musculus [4]): > 353%
- ILS at 1.25 mg/kg (Mus musculus [5]): 37%
- Cures (Mus musculus [6]): 1
- Cures (Mus musculus [7]): 3
- Cures (Mus musculus [8]): 6
- Cures@ 40mg/kg (Mus musculus [9]): 2
- Cures (Mus musculus [10]): 5
- Cures (Mus musculus [11]): 1
- Cures (Mus musculus [12]): 4
- Cures (Mus musculus [13]): 2
- Cures (Mus musculus [14]): 2
- ILS at 20 mg/kg (Mus musculus [15]): > 338%
- ILS at 10 mg/kg (Mus musculus [16]): > 297%
- ILS at 10 mg/kg (Mus musculus [17]): 113%
- ILS at 20 mg/kg (Mus musculus [18]): > 251%
- ILS at 30 mg/kg (Mus musculus [19]): > 860%
- ILS at 40 mg/kg (Mus musculus [20]): > 713%
- ILS at 5 mg/kg (Mus musculus [21]): 57%
- ILS (Mus musculus [22]): 82% and >214%
- ILS (Mus musculus [23]): 198% and >549%
- Cures (Mus musculus [24]): 5
- ILS at 40 mg/kg (Mus musculus [25]): > 518%
- ILS at 5 mg/kg (Mus musculus [26]): 95%
- ILS at 80 mg/kg (Mus musculus [27]): > 492%
- ILS at 10 mg/kg (Mus musculus [28]): 117%
- T/C @ 20mg/kg (Mus musculus [29]): 66%
- T/C @ 30mg/kg (Mus musculus [30]): 59%
- T/C @ 40mg/kg (Mus musculus [31]): 7%
- T/C @ 50mg/kg (Mus musculus [32]): 4%
- Cures@ 40mg/kg (Mus musculus [33]): 5
- Cures@ 80 mg/kg (Mus musculus [34]): 2
- Cures@ 20mg/kg (Mus musculus [35]): 1
- ILS at 20 mg/kg (Mus musculus [36]): 60%
- ILS at 5 mg/kg (Mus musculus [37]): 44%
- ILS at 10 mg/kg (Mus musculus [38]): 46%
- ILS at 2.5 mg/kg (Mus musculus [39]): 38%
- ILS at 10 mg/kg (Mus musculus [40]): 83%
- ILS at 20 mg/kg (Mus musculus [41]): > 394%
- ILS at 30 mg/kg (Mus musculus [42]): > 344%
